A selection: hits, their analogues and other compounds. The true share with any hit is near 1.3%.
MT1-MMP act inh = blocks activation of human MT1-MMP; P50281; HT1080 RFP-PRO-GFP cells, GFP/RFP ratio fluorescence, overnight; percent of plate control window, DMSO zero; GFP/RFP ratio change, % at 20 µM; actives 0.061% (n = 360,000); AID 651647;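 active = GFP/RFP ratio change of at least 30% with cell ATP level not reduced by more than half and red fluorescence within 50% of control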
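Material – HT1080 RFP-PRO-GFP cells · Control set – DMSO wells and RFP-L50D-GFP cells · Incubation – overnight cell settling, then overnight compound exposure, 37 °C, 5% CO2 · Compound dosing – single-point 20 µM compound, 1% DMSO · Read-out – GFP/RFP fluorescence ratio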
DAGLB inh = diacylglycerol lipase beta (human) inhibition. inhibition, % at 5.17 µM. Q8NCG7. HEK293T DAGLB membrane lysate, EnzChek fluorogenic substrate. actives 0.059% (n = 340,000); in the data active = inhibition above about 34%
SKN-1 block = blocks SKN-1 activity in C. elegans; C. elegans VP596 Pgst-4::GFP/RFP ratio, acrylamide-induced, 24 h; inhibition, % at 21.8 µM; actives 0.49% (n = 360,000);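 active = interference check ratio from 0.5 to 1.5 plus GFP to RFP signal ratio inhibition reaching or exceeding a fixed threshold, cut at about 30% in these data, passing the limit was not always enough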
iPSC survival up = hiPSC single-cell survival enhancement; ATPlite luminescence; 100% = ROCK inhibitor wells, 0% = DMSO; survival enhancement, % at 20 µM; actives 0.044% (n = 360,000); in the data active = survival enhancement above about 18%;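 also: cells exposed to compounds for 16 hours before the ATP read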
FAS TE block = blocks the thioesterase domain of human fatty acid synthase | actives 0.67% (n = 360,000) | inhibition, % at 15 µM | recombinant FAS-TE, OMFH fluorogenic substrate, fluorescence endpoint | P49327;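 active = compounds whose normalised, plate-corrected inhibition of enzyme fluorescence in the single-dose primary screen is 50% or more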
Large screens that a line does not name were inactive.

CC(=O)N(c1ccc2oc(=O)sc2c1)S(=O)(=O)c1ccccc1	none
O=C(NCc1n[nH]c(=S)n1-c1ccc(F)cc1)c1ccc(S(=O)(=O)N2CCOCC2)cc1	SKN-1 block 38
CCC(C)C(NC(=O)C(Cc1ccc(O)cc1)NC(=O)OCc1ccccc1)C(=O)OC (centres undefined)	none (no result: DAGLB inh)
CC1(Cc2cccc(C(F)(F)F)c2)C(=O)Nc2ccc(-c3ccc(F)c(Cl)c3)cc21 (centres undefined)	SKN-1 block 40 (no result: DAGLB inh)
O=C(Nc1ccc(-c2cn3ccsc3n2)cc1)C1COc2ccccc2O1 (centres undefined)	SKN-1 block 36
CN1CCN(C(=O)c2ccccc2N(Cc2ccccc2)S(C)(=O)=O)CC1	SKN-1 block 40
CN1C(=S)N(c2cccnc2)C(=O)/C1=C\c1ccc(N(C)C)cc1	none
CC1(C(=O)NS(=O)(=O)c2cccc(C#N)c2)CCN1C(=O)c1ccco1 (centres undefined)	none (no result: DAGLB inh)
Cc1cc(C)n(-c2ccc(C(=O)N3CCN(S(=O)(=O)c4ccc(Br)cc4Cl)CC3)cc2)n1	none
Cc1cccc(N=C2NC(=O)/C(=C/c3cccn3C)S2)c1C	SKN-1 block 41
O=C(Cc1ccc(F)cc1)OCN1C(=O)c2ccccc2C1=O	none
Clc1ccc(SCc2cc(-c3ccccc3)on2)cc1	SKN-1 block 49
CN(CC(=O)Nc1ccc(N2CCOCC2)cc1)C(=O)c1cc2c(s1)CCCC2	none
COc1ccc(/C(C)=N/NC(=O)CNC(=O)/C=C\c2ccccc2OC)c(OC)c1	SKN-1 block 37
COC(=O)CN1C(=S)N(c2ccc(OC)cc2)C(=O)/C1=C/c1ccc(N2CCOCC2)cc1	SKN-1 block 37
Cc1ccc(N2C(=O)C3CCCN3C2=S)c(C)c1 (centres undefined)	none
CCN1CCCC1CNC(=O)c1cn(C)c2ccc(S(=O)(=O)N3CCCCCC3)cc2c1=O (centres undefined)	none
Clc1ccc(OCc2noc(-c3ccsc3)n2)c(Cl)c1	SKN-1 block 74
CCN1C(=O)[C@H]2[C@@H](c3ccc(C)cc3)N3C(=O)N(c4cccc(Cl)c4)C(=O)[C@@]3(CC)[C@H]2C1=O	none
COc1ccccc1C/C(N)=N/OC(=O)c1ccc(C)c([N+](=O)[O-])c1	none
O=C(NCc1ccco1)c1sc2cc(F)ccc2c1Cl	SKN-1 block 37
COc1ccccc1CN1C(=O)C(C)ON=C1c1ccccc1F (centres undefined)	none (no result: DAGLB inh)
COc1ccc(OC)c(NC(=O)Nc2nnc([C@@H]3O[C@H](CO)[C@@H](O)[C@H]3O)s2)c1	none (no result: DAGLB inh)
CCOc1ccc2nc(NC(=O)c3ccc(S(=O)(=O)N4CCOCC4)cc3)sc2c1	SKN-1 block 35
c1ccn2cc(-c3ccc4c(c3)OCCO4)nc2c1	SKN-1 block 38
COc1ccc(C2(CNC(=O)c3cccc([N+](=O)[O-])c3)CCOCC2)cc1OC	none
O=S1(=O)CC(N2CCC(Cc3ccccc3)CC2)CN1CCc1ccccc1 (centres undefined)	none (no result: DAGLB inh)
CCc1nc2c(OCc3ccccc3)cccn2c1N(Cc1ccccc1)C(C)=O	none (no result: DAGLB inh)
CCOc1cc(C(c2c(C)[nH][nH]c2=O)c2c(C)[nH][nH]c2=O)ccc1OS(=O)(=O)c1ccc(C)cc1	SKN-1 block 46
CC(=O)C(=Cc1ccc(-c2ccccc2)cc1)C(=O)c1ccccc1	none (no result: DAGLB inh)
CN(C)c1ccc(C=C2SC(=S)NC2=O)cc1	SKN-1 block 40
O=C1c2cc(Br)ccc2N(Cc2ccc(Br)cc2)S(=O)(=O)C1c1cc(Cl)c(Cl)cc1[N+](=O)[O-] (centres undefined)	FAS TE block 82
CCn1cnc2cc(NC(=O)COc3ccc(C)cc3)ccc21	none
c1ccc(SCc2cc(-c3ccccc3)no2)cc1	SKN-1 block 55
CN(Cc1ccccc1)C(=O)c1oc(=O)c2ccccc2c1-c1ccccc1	none
C[C@@]12C(=O)N(c3cccc(Cl)c3)C(=O)N1[C@H](c1ccc(Cl)cc1)[C@@H]1C(=O)N(C3CCCCC3)C(=O)[C@@H]12	FAS TE block 59
Cc1ccc(-c2[nH]ncc2/C=C(\C#N)C(=O)NC2CCCCC2)cc1	SKN-1 block 59
O=C(NC(=S)Nc1ccc(CN2CCCCC2)cc1)c1cc2ccccc2o1	SKN-1 block 73
COC(=O)c1ccc(Nc2cc(C)nc3ncnn23)cc1	SKN-1 block 37
O=C(CN1C(=O)NC2(CCc3ccccc32)C1=O)Nc1ccc(Cl)cc1F (centres undefined)	none
Fc1cccc(-c2csc(-c3ccno3)n2)c1	SKN-1 block 52
CC1(Cc2cc(Cl)ccc2C(F)(F)F)C(=O)Nc2ccc(-c3ccc(F)c(Cl)c3)cc21 (centres undefined)	none (no result: DAGLB inh)

Source: PubChem BioAssay
